One may read the Ki as a measure of affinity in units of concentration, obtained from inhibition or displacement. In general, Emax refers to the size of the effect at its maximum, as opposed to the concentration needed. As usually defined, the EC50 is the concentration giving half of the maximal effect. High values mean lower potency in that assay, low ones higher potency in that assay. As usually defined, the inhibition is the relative decrease from the control value, in per cent.

Data on 7 compounds can be found in ChEMBL document CHEMBL1141169, “Discovery of 5-arylsulfonamido-3-(pyrrolidin-2-ylmethyl)-1H-indole derivatives as potent, selective 5-HT6 receptor agonists and antagonists” (J Med Chem, 2005).

In assay [1] the target is T1, 5-hydroxytryptamine receptor 2C (Homo sapiens, UniProt P28335).
T1 sequence (P28335 whole entry): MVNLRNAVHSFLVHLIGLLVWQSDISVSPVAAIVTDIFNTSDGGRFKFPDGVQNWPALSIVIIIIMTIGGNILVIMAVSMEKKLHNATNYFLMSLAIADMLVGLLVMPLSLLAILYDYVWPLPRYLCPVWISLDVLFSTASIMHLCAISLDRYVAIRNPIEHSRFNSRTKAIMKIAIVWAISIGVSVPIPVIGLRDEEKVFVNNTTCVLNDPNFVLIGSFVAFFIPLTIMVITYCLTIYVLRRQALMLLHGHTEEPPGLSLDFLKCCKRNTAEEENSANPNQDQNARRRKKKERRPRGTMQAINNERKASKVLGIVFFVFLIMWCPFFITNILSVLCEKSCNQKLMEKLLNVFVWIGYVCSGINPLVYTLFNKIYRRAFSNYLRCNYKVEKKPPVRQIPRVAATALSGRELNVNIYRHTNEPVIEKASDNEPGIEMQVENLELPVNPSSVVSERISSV
The assay is described as follows: Inhibition of [3H]5-HT binding to human 5-hydroxytryptamine 2C receptor expressed in CHO cells. The class given is cell-based. The essentials: (§1)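 Radioligands: 5-HT1A, 8-hydroxy-[3H]-DPAT; 5-HT2C, [3H]-5-HT; 5-HT2A, [125I]DOI; D2, D3 and D4, [3H]spiperone. Ki determined in triplicate, or n = 1 where footnoted.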

Assay [2] deals with 5-hydroxytryptamine receptor 1D (Homo sapiens, UniProt P28221). Kind of assay: Inhibition of [3H]-8-OH-DPAT binding to human 5-hydroxytryptamine 1D receptor expressed in CHO cells. In kind it is cell-based.
Chain of 5-hydroxytryptamine receptor 1D (P28221 whole entry): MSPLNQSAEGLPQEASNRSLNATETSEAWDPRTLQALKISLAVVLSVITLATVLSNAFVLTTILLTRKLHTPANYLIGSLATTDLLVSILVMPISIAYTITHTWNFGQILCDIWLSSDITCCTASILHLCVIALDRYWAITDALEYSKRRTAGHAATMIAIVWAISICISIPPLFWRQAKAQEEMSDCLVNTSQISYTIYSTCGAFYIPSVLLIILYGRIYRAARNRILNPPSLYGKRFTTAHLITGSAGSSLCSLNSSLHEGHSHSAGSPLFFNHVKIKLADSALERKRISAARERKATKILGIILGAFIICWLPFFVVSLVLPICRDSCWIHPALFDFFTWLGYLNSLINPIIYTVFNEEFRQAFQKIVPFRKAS
A further assay deals with T2, D(4) dopamine receptor (Homo sapiens, UniProt P21917).
T2 sequence (P21917 whole entry): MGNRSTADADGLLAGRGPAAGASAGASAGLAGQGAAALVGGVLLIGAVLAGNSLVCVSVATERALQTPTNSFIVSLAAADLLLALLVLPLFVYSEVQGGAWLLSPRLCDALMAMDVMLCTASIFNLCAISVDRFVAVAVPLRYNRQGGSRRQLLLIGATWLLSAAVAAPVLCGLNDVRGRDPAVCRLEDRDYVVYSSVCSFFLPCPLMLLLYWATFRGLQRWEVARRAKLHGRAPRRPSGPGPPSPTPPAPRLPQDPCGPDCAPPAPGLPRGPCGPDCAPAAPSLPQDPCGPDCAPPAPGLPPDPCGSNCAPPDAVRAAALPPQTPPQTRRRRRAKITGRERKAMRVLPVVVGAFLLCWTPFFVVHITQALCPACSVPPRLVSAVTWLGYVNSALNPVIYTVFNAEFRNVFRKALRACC
Kind of assay: Inhibition of [3H]spiperone binding to human dopamine receptor D4 expressed in CHO-K1 cells. In kind it is cell-based. Summed up:
as §1

For the next assay, the target named is D(2) dopamine receptor (Homo sapiens, UniProt P14416). The assay is described as follows: Inhibition of [3H]spiperone binding to human dopamine receptor D2 expressed in CHO-K1 cells. In kind it is cell-based. The essentials: as §1
Chain of D(2) dopamine receptor (P14416 whole entry): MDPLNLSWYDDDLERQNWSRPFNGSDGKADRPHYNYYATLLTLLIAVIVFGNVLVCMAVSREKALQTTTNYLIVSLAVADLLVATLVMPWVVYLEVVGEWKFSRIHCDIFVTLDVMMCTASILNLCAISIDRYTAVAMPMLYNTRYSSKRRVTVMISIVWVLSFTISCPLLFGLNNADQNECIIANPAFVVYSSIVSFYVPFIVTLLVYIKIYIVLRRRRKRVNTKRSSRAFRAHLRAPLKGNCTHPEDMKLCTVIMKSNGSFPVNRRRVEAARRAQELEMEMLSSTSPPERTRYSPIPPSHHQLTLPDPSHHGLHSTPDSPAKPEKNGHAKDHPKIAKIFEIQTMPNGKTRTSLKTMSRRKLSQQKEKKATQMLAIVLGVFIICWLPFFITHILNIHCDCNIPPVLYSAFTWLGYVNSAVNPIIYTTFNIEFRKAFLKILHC
The target of assay [3] is T3, 5-hydroxytryptamine receptor 6 (Homo sapiens, UniProt P50406). The assay is described as follows: Inhibition of [3H]LSD binding to human 5-hydroxytryptamine 6 receptor expressed in HeLa cells. The class given is cell-based. Summed up:
(§2)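 Competition binding against [3H]-LSD on cloned human 5-HT6 receptors stably expressed in HeLa cells. Ki determined in triplicate; single-point lines are % inhibition at 1000 nM.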

Assay [4] addresses T3, 5-hydroxytryptamine receptor 6. Kind of assay: Maximum percentage agonism of cAMP production in HeLa cells expressing human 5-hydroxytryptamine 6 receptor. The class given is functional, cell-based. Summed up:
(§3)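 cAMP production read out across a range of ligand concentrations in HeLa cells stably transfected with the human 5-HT6 receptor, ligand given alone as agonist. EC50 and Emax each determined in triplicate.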

Assay [5] has as its target T4, 5-hydroxytryptamine receptor 1F (Homo sapiens, UniProt P30939).
T4 sequence (P30939 whole entry): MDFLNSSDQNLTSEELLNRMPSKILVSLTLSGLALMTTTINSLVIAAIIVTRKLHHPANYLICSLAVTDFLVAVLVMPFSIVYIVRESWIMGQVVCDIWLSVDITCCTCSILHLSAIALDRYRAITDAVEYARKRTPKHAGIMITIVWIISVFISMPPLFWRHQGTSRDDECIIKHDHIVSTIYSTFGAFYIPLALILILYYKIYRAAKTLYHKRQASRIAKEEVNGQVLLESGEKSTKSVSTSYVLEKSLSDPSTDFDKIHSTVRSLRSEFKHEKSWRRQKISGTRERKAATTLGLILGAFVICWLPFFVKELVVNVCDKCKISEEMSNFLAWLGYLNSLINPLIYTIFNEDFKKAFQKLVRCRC
Kind of assay: Inhibition of [3H]8-OH-DPAT binding to human 5-hydroxytryptamine 1F receptor expressed in CHO cells. In kind it is cell-based.

Assay [6] concerns the target T3, 5-hydroxytryptamine receptor 6. The assay is described as follows: Effective agonist concentration in cAMP release assay in HeLa cells expressing human 5-hydroxytryptamine 6 receptor. In kind it is functional, cell-based. The essentials: as §3
A further assay deals with D(3) dopamine receptor (Homo sapiens, UniProt P35462). The assay is described as follows: Inhibition of [3H]spiperone binding to human dopamine receptor D3 expressed in CHO-K1 cells. The class given is cell-based. Summed up:
as §1

Assay [7] concerns the target T5, 5-hydroxytryptamine receptor 1A (Homo sapiens, UniProt P08908).
T5 sequence (P08908 whole entry): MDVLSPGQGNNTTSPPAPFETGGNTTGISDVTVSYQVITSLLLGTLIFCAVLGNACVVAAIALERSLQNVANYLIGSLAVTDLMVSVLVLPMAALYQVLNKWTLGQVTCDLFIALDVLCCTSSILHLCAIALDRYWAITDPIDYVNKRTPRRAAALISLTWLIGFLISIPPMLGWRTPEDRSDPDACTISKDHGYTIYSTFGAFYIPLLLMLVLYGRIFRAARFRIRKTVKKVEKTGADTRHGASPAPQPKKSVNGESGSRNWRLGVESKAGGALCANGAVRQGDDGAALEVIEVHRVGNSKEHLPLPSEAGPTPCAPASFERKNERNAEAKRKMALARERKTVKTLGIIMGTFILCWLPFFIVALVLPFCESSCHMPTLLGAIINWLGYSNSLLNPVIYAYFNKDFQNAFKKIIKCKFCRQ
Kind of assay: Inhibition of [3H]8-OH-DPAT binding to human 5-hydroxytryptamine 1A receptor expressed in CHO cells. In kind it is cell-based. Summed up:
as §1

Assay [8] deals with T6, 5-hydroxytryptamine receptor 2A (Homo sapiens, UniProt P28223). Kind of assay: Inhibition of [125I]DOI binding to human 5-hydroxytryptamine 2A receptor expressed in CHO cells. In kind it is cell-based. Summed up:
as §1

The target of assay [9] is 5-hydroxytryptamine receptor 7 (Homo sapiens, UniProt P34969). The assay is described as follows: Inhibition of [3H]-LSD binding to 5-hydroxytryptamine 7 receptor expressed in CHO cells. In kind it is cell-based. Summed up:
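Displacement of [3H]-LSD from human 5-HT7 receptor clone stably expressed in CHO cells. Ki in triplicate, or n = 1 where footnoted.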

The target in assay [10] is T6, 5-hydroxytryptamine receptor 2A. Kind of assay: Percentage inhibition of [125I]DOI binding to human 5-hydroxytryptamine 2A receptor expressed in CHO cells at 1000 nM. In kind it is cell-based.
Assay [11] addresses T3, 5-hydroxytryptamine receptor 6. The assay is described as follows: Percentage inhibition of [3H]LSD binding to human 5-hydroxytryptamine 6 receptor expressed in HeLa cells at 1000 nM. In kind it is cell-based. The essentials:
as §2

Assay [12] shares this target. The following applies: HeLa.

Chain of D(3) dopamine receptor (P35462 whole entry): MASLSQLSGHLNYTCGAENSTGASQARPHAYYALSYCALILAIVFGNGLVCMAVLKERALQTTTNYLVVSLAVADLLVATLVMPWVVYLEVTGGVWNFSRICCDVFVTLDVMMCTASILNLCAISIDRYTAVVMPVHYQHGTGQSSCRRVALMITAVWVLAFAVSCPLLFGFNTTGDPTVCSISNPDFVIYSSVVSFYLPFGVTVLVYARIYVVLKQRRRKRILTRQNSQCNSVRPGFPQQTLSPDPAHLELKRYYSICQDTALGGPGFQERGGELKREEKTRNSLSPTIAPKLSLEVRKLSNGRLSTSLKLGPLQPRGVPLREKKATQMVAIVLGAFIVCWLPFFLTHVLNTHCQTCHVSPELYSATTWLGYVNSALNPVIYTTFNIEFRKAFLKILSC
T6 sequence (P28223 whole entry): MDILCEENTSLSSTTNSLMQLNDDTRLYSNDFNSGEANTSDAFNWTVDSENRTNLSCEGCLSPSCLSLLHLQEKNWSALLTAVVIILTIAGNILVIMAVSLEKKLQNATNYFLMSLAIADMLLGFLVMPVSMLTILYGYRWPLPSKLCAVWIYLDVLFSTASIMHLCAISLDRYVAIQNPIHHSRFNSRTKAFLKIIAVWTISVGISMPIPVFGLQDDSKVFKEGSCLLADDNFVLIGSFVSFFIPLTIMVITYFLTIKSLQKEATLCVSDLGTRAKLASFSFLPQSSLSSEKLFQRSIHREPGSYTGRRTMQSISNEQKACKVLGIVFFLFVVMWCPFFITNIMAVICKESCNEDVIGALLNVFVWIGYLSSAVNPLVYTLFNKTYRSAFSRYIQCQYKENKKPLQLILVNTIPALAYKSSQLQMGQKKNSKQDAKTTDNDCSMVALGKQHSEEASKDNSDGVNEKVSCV
T3 sequence (P50406 whole entry): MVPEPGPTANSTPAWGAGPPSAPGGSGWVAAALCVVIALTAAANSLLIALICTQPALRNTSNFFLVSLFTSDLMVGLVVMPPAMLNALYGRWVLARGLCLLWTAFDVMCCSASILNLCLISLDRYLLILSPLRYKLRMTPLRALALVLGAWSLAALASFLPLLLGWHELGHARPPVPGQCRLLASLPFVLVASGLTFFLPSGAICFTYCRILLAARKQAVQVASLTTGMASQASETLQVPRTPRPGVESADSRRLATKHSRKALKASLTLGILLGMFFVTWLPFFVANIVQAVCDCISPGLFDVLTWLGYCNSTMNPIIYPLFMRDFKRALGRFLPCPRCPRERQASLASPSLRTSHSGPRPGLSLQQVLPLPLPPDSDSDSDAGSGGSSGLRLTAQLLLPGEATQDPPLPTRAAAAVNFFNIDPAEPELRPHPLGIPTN
Chain of 5-hydroxytryptamine receptor 7 (P34969 whole entry): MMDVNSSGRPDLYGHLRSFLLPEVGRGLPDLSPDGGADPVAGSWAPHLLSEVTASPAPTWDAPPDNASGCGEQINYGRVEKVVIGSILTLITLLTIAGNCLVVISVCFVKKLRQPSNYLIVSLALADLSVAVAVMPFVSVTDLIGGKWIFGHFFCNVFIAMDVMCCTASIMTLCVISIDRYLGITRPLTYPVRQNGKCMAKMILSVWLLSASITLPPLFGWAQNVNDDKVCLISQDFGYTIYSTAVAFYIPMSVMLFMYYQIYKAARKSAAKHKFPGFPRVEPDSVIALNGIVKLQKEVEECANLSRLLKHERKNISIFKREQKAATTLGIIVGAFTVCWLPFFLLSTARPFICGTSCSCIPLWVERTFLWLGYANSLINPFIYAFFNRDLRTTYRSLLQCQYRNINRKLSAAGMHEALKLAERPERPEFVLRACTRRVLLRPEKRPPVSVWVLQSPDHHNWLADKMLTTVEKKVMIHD

Take `O=S(=O)(Nc1ccc2[nH]cc(C[C@H]3CCCN3)c2c1)c1ccccc1Cl`: the Ki in [1] was 566 nM; in [2] it was over 1000 nM; on D(4) dopamine receptor, over 5000 nM; on D(2) dopamine receptor it was over 5000 nM; in assay [3], 3 nM; in assay [5] it was 12.3 nM. The Ki is over 5000 nM at D(3) dopamine receptor and 552 nM in [7]. For the same compound, the Emax in [4] came out at 100%. Besides, the midpoint of the response in assay [6], the EC50, lay at 1.3 nM.

For the compound `CN1CCC[C@@H]1Cc1c[nH]c2ccc(NS(=O)(=O)c3cccc(Cl)c3)cc12`, the Ki in [8] was 269 nM; in [1] it was 231 nM; in assay [2], 4.7 nM; on D(4) dopamine receptor it was over 5000 nM; at D(2) dopamine receptor, over 2000 nM; in assay [3] it was 0.4 nM. For the same compound, the Ki worked out at 24 nM in assay [9], 2.7 nM in assay [5], 930 nM at D(3) dopamine receptor and 200 nM in assay [7]. This compound also returned an Emax in assay [4] of 100%. This compound also came in with an EC50 in assay [6] of 1.6 nM.

For `CN1CCC[C@@H]1Cc1c[nH]c2ccc(NS(=O)(=O)c3ccccc3Cl)cc12`, the Ki in [8] was 367 nM; in [1], 289 nM; in assay [2], 29.5 nM; on D(4) dopamine receptor, over 5000 nM; at D(2) dopamine receptor, over 2000 nM; in assay [3] it was 1 nM. The Ki in [9] is 74 nM; in [5] it was 16 nM; at D(3) dopamine receptor, over 1000 nM; in assay [7], 170 nM. The same compound showed an Emax in [4] of 100%. In [6], the EC50 was 1.1 nM.

For the compound `O=S(=O)(Cc1ccccc1I)Nc1ccc2[nH]cc(C[C@H]3CCCN3)c2c1`, the Emax in [4] is 100%. This compound also displayed an inhibition in assay [10] of 42%.

In assay [11], `COc1ccc(S(=O)(=O)Nc2ccc3[nH]cc(C[C@@H]4CCCN4)c3c2)cc1` came in with an inhibition of 64%.

As to `O=S(=O)(Nc1ccc2[nH]cc(C[C@@H]3CCCN3)c2c1)c1ccc(F)cc1`, the inhibition in assay [11] worked out at 74%.

As to `COc1ccc2c(c1)c(CCN(C)C)cn2S(=O)(=O)c1ccccc1`, in [12], the Affinity was found to be 16 nM.
